In the library only some 2.3% were active in any assay of this set; here they are far more common.
NR2F2 inh = blocks human COUP-TFII nuclear receptor | 0.7% of 370,000 active | inhibition, % at 8.6 µM | HEK293T NGFI-A luciferase reporter, luminescence | P24468;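 active = inhibition above a per-plate cutoff, mean inhibition of test wells between control levels plus 3 SD, cut at about 38% in these data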;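 also: cells cotransfected with COUP-TFII expression vector driving the NGFI-A reporter; 0% = median of COUP-TF2 test wells and 100% = reporter-only cells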
CHT block = inhibitors of human choline transporter CHT; B-score at 10 µM; CHT-expressing cells, membrane potential dye, choline response; hits give low values; 0.86% of 310,000 active; AID 488975;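 active = B-score over 3 SD under the library average, and starting fluorescence ratio not unusually high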;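 also: choline stimulus applied at its EC90 after an EC20 pre-addition; B-score computed on integrated fluorescence ratio after choline addition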
NR2E3 ag-1 = activates human photoreceptor nuclear receptor NR2E3; GST-NR2E3/biotin-RetCOR TR-FRET, 1536-well; inhibition of corepressor binding, % at 4.78 µM; AID 2300; 0.12% of 320,000 active; Q9Y5X4;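 active = percent inhibition above the cutoff of mean plus 3 SD of all tested compounds, set per screening campaign, cut at about 20% in these data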;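 also: 0% = DMSO wells and 100% = biotin wells as full block of FRET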
Target sequence (Q9Y5X4 whole entry, looked up): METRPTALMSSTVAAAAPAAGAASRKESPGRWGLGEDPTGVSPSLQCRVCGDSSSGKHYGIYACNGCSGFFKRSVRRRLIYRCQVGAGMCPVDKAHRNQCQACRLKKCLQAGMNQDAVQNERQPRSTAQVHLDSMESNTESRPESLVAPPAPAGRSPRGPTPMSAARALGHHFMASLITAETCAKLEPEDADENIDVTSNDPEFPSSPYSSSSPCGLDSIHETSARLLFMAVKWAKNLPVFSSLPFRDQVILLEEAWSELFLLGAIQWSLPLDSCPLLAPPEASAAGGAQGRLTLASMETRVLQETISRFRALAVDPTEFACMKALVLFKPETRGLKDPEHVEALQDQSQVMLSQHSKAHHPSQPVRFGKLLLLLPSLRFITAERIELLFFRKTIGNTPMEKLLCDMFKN
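System: GST-tagged NR2E3 plus biotinylated RetCOR corepressor; Buffer or medium: pH 7.5 Tris-based buffer; Probe or stimulus: RetCOR corepressor, biotinylated, 7 nM; Doses: compound at 4.8 µM, single dose; Schedule: 5 h incubation at 4 °C; Technique: time-resolved FRET; Evaluation: percent inhibition of TR-FRET ratio; Replication: one well per compound, singlicate testing.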
GalR3 antagonist = antagonists of human GalR3 | inhibition, % at 3 µM | HEK293 GalR3-CNG cAMP membrane potential fluorescence; galR3 body fused to GalR1 C-terminus | 0.44% of 360,000 active | O60755;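 active = inhibition above the screen-wide average plus 3 SD, cut at about 13% in these data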;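 also: forskolin and galanin both at EC90 stimulate the cells; cAMP rise reported by CNG channel membrane potential dye signal; 0% = forskolin plus galanin with DMSO and 100% = forskolin alone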
NR2E3 ag-2 = agonists of human NR2E3 nuclear receptor | inhibition of corepressor binding, % at 3.98 µM | Q9Y5X4 | AID 602229 | CHO-S Gal4-NCOR/VP16-NR2E3 two-hybrid, luciferase | 0.35% of 360,000 active;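 active = inhibition above the mean of all tested compounds plus 3 SD, cut at about 70% in these data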;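 also: 0% = DMSO with NR2E3 transfected cells and 100% = cells lacking NR2E3 construct; higher means lower luciferase signal from less NR2E3 corepressor binding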
CHT allo act = human CHT allosteric activation | Q9GZV3 | CHT-expressing cells, membrane potential dye, choline EC20; hits give high values; LV-AA mutant CHT in HEK293 cells | 0.49% of 310,000 active | AID 488977 | B-score at 10 µM;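 active = initial fluorescence not abnormally high and integrated response B-score, plate-corrected, over 3 SD above library mean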
CHT act confirm = human CHT activation, confirmatory screen | CHT-expressing cells, membrane potential dye fluorescence (FDSS); % of choline EC20–EC90 response window; HEK293 expressing CHT LV-AA mutant; choline added at its EC20 | activation, % at 10 µM | shares compounds with CHT allo act | 91% of 2,500 active;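 active = primary screen active, with duplicate mean activation above negative control mean plus 3 SD, cut at about 11% in these data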
HEK293 MP dye = CHT activator counter-screen hit in parental HEK293 cells. shares compounds with CHT allo act. membrane potential dye fluorescence (FDSS); measured after EC20 choline addition. ratio readout change at 10 µM, hits read low. 62% of 2,500 active. AID 623908;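 active = duplicate-averaged ratio beyond 3 SD from buffer wells, up or down, though filed actives are nearly all decreases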
Starred values were filed as active, the others as inactive; i = inactive; · = not tested or not shown.

SMILES | NR2F2 inh | CHT block | NR2E3 ag-1 | GalR3 antagonist | NR2E3 ag-2 | CHT allo act | CHT act confirm | HEK293 MP dye
Cc1cccc(N2CC(C(=O)Nc3ccc(S(=O)(=O)N4CCOCC4)cc3)CC2=O)c1C (stereo not given) | 6.5 | i | 4.7 | -6.2 | -15.5 | i | · | ·
CN1CCN(/N=C/c2nc(-c3ccccc3)n3ccccc23)CC1 | -9.4 | i | -10.6 | -2.9 | -7.8 | i | 27.2* | i
CCOC(=O)N1CCN(c2cc(NCCO)c([N+](=O)[O-])c3nonc23)CC1 | -10.1 | i | -1.0 | -3.9 | 9.6 | i | 38.7* | -32.2*
CCCCN(C)C(=O)Cc1c(OC)ccc2cc(Br)ccc12 | 5.6 | i | 5.8 | -5.4 | -19.8 | 6.71* | 8.8 | i
COc1ccc(S(=O)(=O)Nc2ccc3c(c2)OCO3)cc1OC | -6.2 | i | -0.8 | -7.4 | -7.1 | i | · | ·
CCCC[n+]1c(-c2ccc(Cl)cc2Cl)csc1Nc1ccccc1 | 9.0 | i | 0.8 | -3.1 | -31.8 | i | · | ·
CCOC(=O)N1CCN(c2c(NCc3ccc(F)cc3)c(=O)c2=O)CC1 | -12.6 | i | 1.0 | -0.3 | -27.6 | i | 3.9 | i
COC(=O)[C@]12C[C@H](CC(=O)N3CCCCC3)C(=O)N(Cc3cccc4ccccc34)C1=C[C@H](C(C)(C)C)O[C@@H]2C | 11.9 | · | · | · | · | · | · | ·
CN(CCc1ccccc1)C(=O)c1ccc(NC(=O)Cc2ccc(NC(=O)C3CCCN(C(=O)C4CCC4)C3)cc2)cc1 (stereo not given) | 27.1 | · | · | -7.3 | -7.8 | · | · | ·
CCC(=O)N(CCC(c1ccc(C)cc1)c1ccco1)Cc1ccco1 (stereo not given) | 12.1 | i | 0.2 | -4.1 | 2.5 | 8.71* | 40.3* | i
Cc1ccccc1CN1CCCCC(NC(=O)c2cc(-c3ccccc3)no2)C1=O (stereo not given) | 8.9 | · | · | · | · | · | · | ·
CCCn1c(C)cc(=O)c2cc(NC(=O)c3cnccn3)ccc21 | -6.0 | i | 7.7 | -3.4 | -9.1 | i | 40.8* | -79.9*
O=C(Nc1ccccc1)c1ccc[n+](Cc2ccc([N+](=O)[O-])cc2)c1 | 14.6 | i | -2.6 | -2.3 | 6.6 | i | 41.9* | -31.8*
CCCCN1CC(=O)N2[C@H](C[C@@]3(C)c4ccccc4N(S(=O)(=O)c4ccccc4)[C@@H]23)C1=O | 4.5 | · | · | · | · | · | · | ·
Cc1cc[n+]2c3c(cccc13)CCC2 | -9.4 | i | -0.2 | -5.3 | -8.2 | 10.9* | 88.6* | -85.4*
CN(C)c1cc(NC(=O)CNC(C)(C)C)c2ccccc2n1 | 1.7 | i | 0.1 | -3.1 | -30.4 | i | 26.4* | -54.9*
Cc1cc(=O)n2nc(-c3ccc(C(F)(F)F)cc3)sc2n1 | 10.2 | i | -0.8 | 1.1 | -44.1 | 6.83* | 42.3* | -34.6*
CCCCN(CCCC)CC(O)COc1ccccc1C(=O)Nc1ccccc1 (stereo not given) | -24.6 | i | 2.0 | -10.8 | -9.9 | 7.1* | -0.1 | i
COCCCNc1nc(N)c([N+](=O)[O-])c(Nc2cc(OC)ccc2OC)n1 | 7.2 | i | -1.2 | -7.1 | -2.7 | i | · | ·
Cn1c(=O)c2c3c(sc2n2cnnc12)CCC3 | 13.4 | i | 0.3 | 2.8 | -7.0 | i | 29.6* | -39.3*
Cc1ccnc(SCCn2c(N3CCN(c4ccccc4)CC3)nc3c2c(=O)[nH]c(=O)n3C)n1 | 5.8 | i | -3.1 | · | -25.1 | 7.96* | 48.1* | -40.7*
COC(=O)[C@]12C[C@H](CC(=O)NCc3ccc(C)o3)C(=O)N(Cc3ccco3)C1=C[C@H](COCc1ccccc1)O[C@@H]2C | 14.6 | · | · | · | · | · | · | ·
O=C(Nc1ccc2nccnc2c1)c1cnccn1 | -31.7 | i | -0.2 | -3.2 | -64.6 | 7.5* | 52.9* | -58.3*
CC(OC(=O)/C(C#N)=C/c1ccc(N(C)C)cc1)C(=O)N(C)c1ccccc1 (stereo not given) | -1.2 | i | 1.0 | -6.0 | 9.0 | i | · | ·
O=S(=O)(Nc1nc2ccccc2s1)c1cc(F)ccc1F | 3.4 | i | 2.6 | 1.3 | -1.3 | i | · | ·
COc1nnc(-c2ccc(N3CCOCC3)c(NC(=O)C3CCCCC3)c2)c2ccccc12 | -8.8 | i | -1.4 | -2.0 | -18.4 | i | 7.5 | i

Assay outcomes deposited in PubChem BioAssay by several laboratories.
